The record followed here is PubChem BioAssay.

Activity calls are given as the source filed them.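 The calls were made as follows, unless noted: active = GFP response above 150% of the DMSO level; inconclusive = fewer than 70 events counted for a yeast strain; inactive = the rest.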

The nature of assay [1]: RPL19A-GFP modulators, yeast TOR pathway, confirmation, cell-based, S. cerevisiae, flow cytometry, cherry picks, mother/daughter gates (AID 2270;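 active = GFP response below 50% of the DMSO control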). Particulars: S. cerevisiae RPL19A-GFP strain, 3 h, at 10 µM, stronger effect = lower value, 100 = same GFP as DMSO wells. On the technique in general: In flow cytometry, cells or beads pass a laser one at a time.
Assay [2] in a line: LAP4-GFP expression modulators in yeast, confirmation, cell-based, cherry picks, flow cytometry, mother/daughter gates (AID 2271;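 active = GFP response above 150% of the DMSO control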;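 also: ratio of sample to DMSO plate mean so 100% equals DMSO level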). The following applies: S. cerevisiae LAP4-GFP strain, 3 h, at 10 µM, stronger effect = higher value, 100 means same as DMSO control. The method, boiled down:
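Material: Alexa 633-stained baker's yeast GFP-fusion strain; Compound dosing: single test-compound dose, 10 µM final; Incubation: 30 °C, 3 h compound incubation, rotating; Detection: HT flow cytometry, GFP fluorescence channel; Control set: positive rapamycin (400 ng/mL), negative DMSO.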

Assay [3] is described as follows: modulators of MEP2-GFP levels in yeast, confirmation, S. cerevisiae, flow cytometry GFP, cherry picks (AID 2272;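 active = GFP response above 150% of the DMSO control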;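 also: ratio of well signal to plate DMSO mean so 100% equals DMSO level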). The following applies: S. cerevisiae MEP2-GFP strain, 3 h, at 10 µM, stronger effect = higher value.
Assay [4] in a line: AGP1-GFP expression modulators, hit retest, confirmation, cell-based, flow cytometry, S. cerevisiae, cherry picks (AID 2273).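 Also: median GFP channel fluorescence over the whole cell population gate.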 The following applies: S. cerevisiae AGP1-GFP strain, 3 h, at 10 µM.
A short description of assay [5]: modulators of CIT2-GFP expression in yeast, confirmation, S. cerevisiae, GFP fusion, cherry picks, mother/daughter gates (AID 2274). The following applies: S. cerevisiae CIT2-GFP strain, flow cytometry, 3 h, at 10 µM, stronger effect = higher value.
The mark [6] stands for this setting: measured here: daughter cell gate.
[7] abbreviates: measured here: mother cell gate.
Setting [8] is: measured here: daughter cell gate response.
[9] abbreviates: measured here: mother cell gate response.

Consider `O=C(COC(=O)CCc1nc2ccccc2s1)Nc1nc(-c2ccccc2)cs1`, for which the GFP response vs DMSO in assay [1] is 101% (inactive); in assay [1] (setting [6]), 100%; in assay [1] (setting [7]), 100%; in assay [3] it was 100% (inactive). Also, the GFP response relative to DMSO in assay [2] is 96.2% (inactive); in assay [2] (setting [8]), 98.7%; in assay [2] (setting [9]) it was 97.2%. The GFP response, % of DMSO was 101% (inactive) in assay [4], 102% (inactive) in assay [5], 98.1% in assay [5] (setting [6]) and 103% in assay [5] (setting [7]).
As to `O=C(O)CCC(=O)Nc1ccc(S(=O)(=O)c2ccc(NC(=O)CCC(=O)O)cc2)cc1`, the GFP response vs DMSO was 98.5% (inactive) in assay [1], 100% in assay [1] (setting [6]), 97.7% in assay [1] (setting [7]) and 106% (inactive) in assay [3]. The GFP response relative to DMSO in assay [2] is 102% (inactive); in assay [2] (setting [8]), 97.5%; in assay [2] (setting [9]), 102%. Besides, the GFP response, % of DMSO in assay [4] is 100% (inactive); in assay [5], 98.6% (inactive); in assay [5] (setting [6]), 99.3%; in assay [5] (setting [7]) it was 99.3%.
On to `COc1ccc(N/N=C(\C#N)C(N)=O)cc1`, for which the GFP response vs DMSO in assay [1] is 83.7% (inactive); in assay [1] (setting [6]), 64.6%; in assay [1] (setting [7]) it was 83.7%; in assay [3], 141% (inactive). The GFP response relative to DMSO in assay [2] was 166% (active); in assay [2] (setting [8]), 136%; in assay [2] (setting [9]), 185%. Further, the GFP response, % of DMSO in assay [4] is 125% (inactive); in assay [5] it was 136% (inactive); in assay [5] (setting [6]) it was 114%; in assay [5] (setting [7]) it was 135%.
Consider `NNC(=O)c1ccc(COc2ccc3ccccc3c2)cc1`, for which the GFP response vs DMSO in assay [1] was 98% (inactive); in assay [1] (setting [6]) it was 96.1%; in assay [1] (setting [7]) it was 95.7%; in assay [3] it was 99% (inactive). Moreover, the GFP response relative to DMSO in assay [2] was 101% (inactive); in assay [2] (setting [8]), 101%; in assay [2] (setting [9]), 102%. In addition, the GFP response, % of DMSO was 94.9% (inactive) in assay [4], 93% (inactive) in assay [5], 93.8% in assay [5] (setting [6]) and 91.9% in assay [5] (setting [7]).
Consider `CC(=O)c1ccc(N2CCN(S(=O)(=O)c3ccc4c(c3)CC(C)N4C(C)=O)CC2)cc1` (stereo unspecified), for which the GFP response vs DMSO in assay [1] is 95.8% (inactive); in assay [1] (setting [6]), 93.9%; in assay [1] (setting [7]), 91.9%; in assay [3], 103% (inactive). Also, the figures for the GFP response relative to DMSO in assay [2], in assay [2] (setting [8]) and in assay [2] (setting [9]) were 98.9% (inactive), 97.5% and 98.4%, respectively. The GFP response, % of DMSO is 98.8% (inactive) in assay [4], 104% (inactive) in assay [5], 99.3% in assay [5] (setting [6]) and 103% in assay [5] (setting [7]).
As for `Cc1cccn2c(=O)c(/C=C(\C#N)C(=O)NC3CCS(=O)(=O)C3)c(N3CCC(C)CC3)nc12` (stereo unspecified), the GFP response vs DMSO in assay [1] is 102% (inactive); in assay [1] (setting [6]) it was 101%; in assay [1] (setting [7]) it was 102%; in assay [3] it was 102% (inactive). The GFP response relative to DMSO is 96.2% (inactive) in assay [2], 97.2% in assay [2] (setting [8]) and 95.2% in assay [2] (setting [9]). Besides, the GFP response, % of DMSO was 101% (inactive) in assay [4], 107% (inactive) in assay [5], 99.7% in assay [5] (setting [6]) and 109% in assay [5] (setting [7]).
Regarding `c1cnc2c(SCc3ccc(-c4nnco4)cc3)cccc2c1`, the GFP response vs DMSO was 98.2% (inactive) in assay [1], 96.4% in assay [1] (setting [6]), 97.5% in assay [1] (setting [7]) and 106% (inactive) in assay [3]. Further, the values for the GFP response relative to DMSO in assay [2], in assay [2] (setting [8]) and in assay [2] (setting [9]) were 108% (inactive), 108% and 110%, respectively. In addition, the GFP response, % of DMSO is 104% (inactive) in assay [4], 94.4% (inactive) in assay [5], 90.5% in assay [5] (setting [6]) and 96% in assay [5] (setting [7]).
With `CCC(=O)Nc1nc(C)c(-c2csc(Nc3cccc(C(=O)O)c3)n2)s1`, the GFP response vs DMSO is 97.3% (inactive) in assay [1], 97.8% in assay [1] (setting [6]), 97.3% in assay [1] (setting [7]) and 101% (inactive) in assay [3]. Further, the results for the GFP response relative to DMSO in assay [2], in assay [2] (setting [8]) and in assay [2] (setting [9]) were 85.8% (inactive), 89.8% and 87.3%, respectively. Besides, the GFP response, % of DMSO in assay [4] was 94.8% (inactive); in assay [5], 100% (inactive); in assay [5] (setting [6]) it was 101%; in assay [5] (setting [7]) it was 100%.
Regarding `Cc1ccc(C(=O)Oc2oc(-c3ccccc3)nc2C=Nc2ccc(N(C)C)cc2)cc1`, the GFP response vs DMSO in assay [1] is 98.2% (inactive); in assay [1] (setting [6]), 99.4%; in assay [1] (setting [7]), 98.8%; in assay [3], 105% (inactive). The values for the GFP response relative to DMSO in assay [2], in assay [2] (setting [8]) and in assay [2] (setting [9]) were 94.9% (inactive), 98.2% and 93%, respectively. For the same compound, the GFP response, % of DMSO was 101% (inactive) in assay [4], 113% (inactive) in assay [5], 114% in assay [5] (setting [6]) and 114% in assay [5] (setting [7]).
Regarding `Cc1nnc(NC(=O)c2csc3c2CCC(C)C3)s1` (stereo unspecified), the GFP response vs DMSO is 91.5% (inactive) in assay [1], 87.2% in assay [1] (setting [6]), 93.3% in assay [1] (setting [7]) and 93.5% (inactive) in assay [3]. In addition, the GFP response relative to DMSO in assay [2] was 117% (inactive); in assay [2] (setting [8]), 110%; in assay [2] (setting [9]) it was 124%. Further, the GFP response, % of DMSO in assay [4] is 93% (inactive); in assay [5], 78.2% (inactive); in assay [5] (setting [6]) it was 76.8%; in assay [5] (setting [7]), 77.3%.
For `CC(C(=O)O)n1nc(-c2ccccc2)c2ccccc21` (stereo unspecified), the GFP response vs DMSO is 97.8% (inactive) in assay [1], 99.6% in assay [1] (setting [6]), 95.3% in assay [1] (setting [7]) and 99% (inactive) in assay [3]. For the same compound, the GFP response relative to DMSO in assay [2] is 99.5% (inactive); in assay [2] (setting [8]) it was 101%; in assay [2] (setting [9]), 97.3%. Moreover, the GFP response, % of DMSO in assay [4] is 102% (inactive); in assay [5], 102% (inactive); in assay [5] (setting [6]) it was 101%; in assay [5] (setting [7]) it was 101%.
In the case of `O=C1CC(Sc2nnnn2C2CCCCC2)C(=O)N1c1ccccc1` (stereo unspecified), the GFP response vs DMSO in assay [1] is 94.3% (inactive); in assay [1] (setting [6]) it was 95.5%; in assay [1] (setting [7]) it was 94.8%; in assay [3], 97.5% (inactive). Further, the GFP response relative to DMSO in assay [2] was 107% (inactive); in assay [2] (setting [8]) it was 104%; in assay [2] (setting [9]) it was 107%. Further, the GFP response, % of DMSO was 99.3% (inactive) in assay [4], 95% (inactive) in assay [5], 94.6% in assay [5] (setting [6]) and 93.3% in assay [5] (setting [7]).
As for `O=C(NNC1=NCCC1)c1cccc(Br)c1`, the GFP response vs DMSO was 98% (inactive) in assay [1], 98.5% in assay [1] (setting [6]), 97.9% in assay [1] (setting [7]) and 99.5% (inactive) in assay [3]. Besides, the GFP response relative to DMSO in assay [2] was 100% (inactive); in assay [2] (setting [8]), 97.9%; in assay [2] (setting [9]) it was 99.5%. For the same compound, the GFP response, % of DMSO in assay [4] is 97.5% (inactive); in assay [5] it was 96.4% (inactive); in assay [5] (setting [6]) it was 96.4%; in assay [5] (setting [7]), 94.5%.
Regarding `O=[N+]([O-])c1ccc(Sc2ccc(Cl)c(Cl)c2)nc1`, the GFP response vs DMSO in assay [1] is 97.1% (inactive); in assay [1] (setting [6]), 96.1%; in assay [1] (setting [7]) it was 96.9%; in assay [3], 103% (inactive). Moreover, the GFP response relative to DMSO is 98.9% (inactive) in assay [2], 102% in assay [2] (setting [8]) and 100% in assay [2] (setting [9]). In addition, the GFP response, % of DMSO in assay [4] was 101% (inactive); in assay [5], 98.6% (inactive); in assay [5] (setting [6]) it was 99.3%; in assay [5] (setting [7]), 99.3%.
As for `CCOC(=O)CNc1c(-c2ccc(OC)cc2)nc2ccc(Cl)cn12`, the GFP response vs DMSO in assay [1] was 100% (inactive); in assay [1] (setting [6]), 98.4%; in assay [1] (setting [7]) it was 101%; in assay [3], 97.8% (inactive). Besides, the GFP response relative to DMSO was 99.8% (inactive) in assay [2], 98.7% in assay [2] (setting [8]) and 102% in assay [2] (setting [9]). The GFP response, % of DMSO in assay [4] was 99.2% (inactive); in assay [5], 95.2% (inactive); in assay [5] (setting [6]), 93.2%; in assay [5] (setting [7]), 93.4%.
For `CC(Oc1ccc(Br)cc1)C(=O)Nc1nc(-c2ccccn2)cs1` (stereo unspecified), the GFP response vs DMSO in assay [1] is 104% (inactive); in assay [1] (setting [6]) it was 95.9%; in assay [1] (setting [7]), 105%; in assay [3], 117% (inactive). Also, the GFP response relative to DMSO was 241% (active) in assay [2], 184% in assay [2] (setting [8]) and 258% in assay [2] (setting [9]). Also, the GFP response, % of DMSO in assay [4] was 92.9% (inactive); in assay [5] it was 98.3% (inactive); in assay [5] (setting [6]), 97.2%; in assay [5] (setting [7]), 93.8%.
